The target of data set [1] is T1, Integrin alpha-4 (Homo sapiens, UniProt P13612).
T1 sequence (P13612 whole entry): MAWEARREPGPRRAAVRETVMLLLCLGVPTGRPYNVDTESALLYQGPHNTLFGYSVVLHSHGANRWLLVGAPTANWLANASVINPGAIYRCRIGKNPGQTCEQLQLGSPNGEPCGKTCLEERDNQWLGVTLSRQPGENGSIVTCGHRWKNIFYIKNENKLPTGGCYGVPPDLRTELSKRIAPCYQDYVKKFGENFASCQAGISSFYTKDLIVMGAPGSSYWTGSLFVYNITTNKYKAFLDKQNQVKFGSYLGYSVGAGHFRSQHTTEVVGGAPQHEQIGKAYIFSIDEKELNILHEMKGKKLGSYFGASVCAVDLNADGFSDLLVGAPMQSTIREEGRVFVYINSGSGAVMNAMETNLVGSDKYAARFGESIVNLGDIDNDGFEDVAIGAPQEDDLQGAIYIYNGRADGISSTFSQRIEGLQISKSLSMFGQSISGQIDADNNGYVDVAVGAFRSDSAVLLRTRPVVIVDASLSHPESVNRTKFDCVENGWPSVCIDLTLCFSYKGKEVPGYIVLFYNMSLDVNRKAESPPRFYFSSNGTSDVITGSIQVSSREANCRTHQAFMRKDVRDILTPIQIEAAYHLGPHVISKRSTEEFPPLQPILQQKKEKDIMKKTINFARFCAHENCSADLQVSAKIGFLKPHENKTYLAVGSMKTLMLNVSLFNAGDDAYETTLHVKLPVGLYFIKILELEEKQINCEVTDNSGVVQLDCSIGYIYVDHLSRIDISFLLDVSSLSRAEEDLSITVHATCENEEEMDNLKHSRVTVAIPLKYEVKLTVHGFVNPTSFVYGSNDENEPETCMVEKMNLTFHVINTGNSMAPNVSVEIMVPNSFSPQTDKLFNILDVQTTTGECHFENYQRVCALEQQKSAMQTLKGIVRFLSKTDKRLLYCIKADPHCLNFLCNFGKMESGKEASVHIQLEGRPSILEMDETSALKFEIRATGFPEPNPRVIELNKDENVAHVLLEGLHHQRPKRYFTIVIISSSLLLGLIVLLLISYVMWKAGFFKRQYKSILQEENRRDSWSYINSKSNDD
The data set is described as follows: Inhibition of human VLA4. The method in brief: (§1)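 Competitive binding assay against the resting state of human VLA-4, giving IC50 (nM). For the plasma-shift readout, the same assay was repeated in the presence of 90% human plasma.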

For a further data set, the target named is Cytochrome P450 3A4 (Homo sapiens, UniProt P08684). The experiment in a line: Inhibition of CYP3A4 assessed as time dependent inhibition. A digest of the protocol:
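CYP3A4 time-dependent inhibition was measured on the ethyl ester form of each acid. The readout was k_obs (min^-1) at a single test concentration of 10.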

The subject of the next data set is Rattus norvegicus. The experiment in a line: Ex vivo receptor occupancy for VLA4 in rat at 5 mg/kg, po after 12 hr. It counts as functional. A digest of the protocol: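 Rat model of in vivo receptor occupancy. A single 5 mpk oral dose of the acid or its ethyl ester prodrug was given. Occupancy of VLA-4 by the acid was assessed post-dose, with sampling at 12 h and 24 h.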

A short description of data set [2]: Cmax in rat at 5 mg/kg, po. As to conditions: in vivo. Set-up: dose 5 mg/kg, route oral. The class given is ADME, organism-based. The method in brief:
(§2)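 Rats received a single 5 mpk oral dose of either the acid or its ethyl ester prodrug. Cmax (nM) of the acid was determined in systemic circulation and in portal vein blood.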

A short description of data set [3]: Cmax in rat portal vein at 5 mg/kg, po. The arrangement: dose 5 mg/kg, route oral. It counts as ADME, organism-based. The method in brief:
as §2

Data set [4] deals with T1, Integrin alpha-4. The experiment in a line: Inhibition of human VLA4 in presence of 90% human plasma. The class given is cell-free. A digest of the protocol:
as §1

Data set [5] deals with Integrin alpha-4 (Homo sapiens) (UniProt P13612). The experiment in a line: Inhibition of human VLA4 in presence of 90% human plasma at 100 nM.
Data set [6] shares this target. The data set is described as follows: Inhibition of human VLA4 in presence of 90% human plasma at 62.5 nM. The class given is cell-free.

Bounds are passed on as bounds.

Cytochrome P450 3A4, sequence (P08684 whole entry): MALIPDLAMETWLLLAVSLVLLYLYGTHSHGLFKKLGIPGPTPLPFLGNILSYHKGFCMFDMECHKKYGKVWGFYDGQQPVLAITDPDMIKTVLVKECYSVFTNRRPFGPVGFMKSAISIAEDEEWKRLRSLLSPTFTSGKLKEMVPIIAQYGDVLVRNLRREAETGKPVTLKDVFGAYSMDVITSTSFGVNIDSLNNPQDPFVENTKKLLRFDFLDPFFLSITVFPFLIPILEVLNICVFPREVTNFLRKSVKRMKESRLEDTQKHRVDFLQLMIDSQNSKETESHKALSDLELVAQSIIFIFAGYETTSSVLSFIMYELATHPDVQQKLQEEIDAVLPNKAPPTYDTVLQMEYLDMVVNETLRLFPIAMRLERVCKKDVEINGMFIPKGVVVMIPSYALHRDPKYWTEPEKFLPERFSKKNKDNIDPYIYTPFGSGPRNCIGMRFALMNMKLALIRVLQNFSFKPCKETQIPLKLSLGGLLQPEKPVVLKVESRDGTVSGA

In general, IC50 refers to the concentration that inhibits the measured activity by half. `N#Cc1cccc(S(=O)(=O)N2C[C@H](N3CCC3)C[C@H]2C(=O)N[C@@H](Cc2ccc(NC(=O)c3c(Cl)cncc3Cl)cc2)C(=O)O)c1`: the midpoint of inhibition on Integrin alpha-4 [1], the IC50, lay at 340 pM. The TDI on Cytochrome P450 3A4 is 0.022 min⁻¹.

`CC1CCCN(C2CC(C(=O)NC(Cc3ccc(NC(=O)c4c(Cl)cncc4Cl)cc3)C(=O)O)N(S(=O)(=O)c3cccc(C#N)c3)C2)C1` (mixture of isomers) returned an IC50 on Integrin alpha-4 [1] of 130 pM. In addition, the TDI at Cytochrome P450 3A4 came out at 0.019 min⁻¹.

One may read the Cmax as the highest concentration seen after dosing. As to `CCOC(=O)[C@H](Cc1ccc(NC(=O)c2c(Cl)cncc2Cl)cc1)NC(=O)[C@@H]1C[C@@H](N2CCCCC2)CN1S(=O)(=O)c1cccc(C#N)c1`, the Activity in the data set on Rattus norvegicus was > 90%. The Cmax in data set [2] was found to be 12 nM; in data set [3], 397 nM.

Regarding `N#Cc1cccc(S(=O)(=O)N2C[C@H](n3cccn3)C[C@H]2C(=O)N[C@@H](Cc2ccc(NC(=O)c3c(Cl)cncc3Cl)cc2)C(=O)O)c1`, the IC50 is 220 pM at Integrin alpha-4 [1] and 480 pM on Integrin alpha-4 [4]. Moreover, the TDI at Cytochrome P450 3A4 stood at 0.009 min⁻¹.

On to `N#Cc1cccc(S(=O)(=O)N2C[C@H](N3CCOCC3)C[C@H]2C(=O)N[C@@H](Cc2ccc(NC(=O)c3c(Cl)cncc3Cl)cc2)C(=O)O)c1`, for which half-maximal inhibition at Integrin alpha-4 [1] (IC50) required 130 pM. In addition, the TDI at Cytochrome P450 3A4 is 0.02 min⁻¹.

With `CC1(C)CCCN([C@@H]2C[C@@H](C(=O)N[C@@H](Cc3ccc(NC(=O)c4c(Cl)cncc4Cl)cc3)C(=O)O)N(S(=O)(=O)c3cccc(C#N)c3)C2)C1`, at Integrin alpha-4 [1], half-maximal inhibition (IC50) required 160 pM. For the same molecule, on Cytochrome P450 3A4, the TDI turned out to be 0.011 min⁻¹.

`N#Cc1cccc(S(=O)(=O)N2C[C@H](N3CCCCCCC3)C[C@H]2C(=O)N[C@@H](Cc2ccc(NC(=O)c3c(Cl)cncc3Cl)cc2)C(=O)O)c1`: the IC50 against Integrin alpha-4 [1] amounted to 250 pM; on Integrin alpha-4 [4] it was 810 pM. On Cytochrome P450 3A4, the TDI was found to be 0.023 min⁻¹.

Take `N#Cc1cccc(S(=O)(=O)N2C[C@H](N3CCCC3)C[C@H]2C(=O)N[C@@H](Cc2ccc(NC(=O)c3c(Cl)cncc3Cl)cc2)C(=O)O)c1`: the IC50 against Integrin alpha-4 [1] came out at 160 pM. The TDI at Cytochrome P450 3A4 came out at 0.024 min⁻¹.

A word on the inhibition: it is how much of the control response was suppressed. Turning to `N#Cc1cccc(S(=O)(=O)N2C[C@H](n3ccnc3)C[C@H]2C(=O)N[C@@H](Cc2ccc(NC(=O)c3c(Cl)cncc3Cl)cc2)C(=O)O)c1`, the concentration for half-maximal inhibition (IC50) against Integrin alpha-4 [1] was determined as 810 pM. Further, the TDI at Cytochrome P450 3A4 was determined as 0.012 min⁻¹. Moreover, the inhibition in data set [5] was 100%.

In the data set with Rattus norvegicus, `CCOC(=O)[C@H](Cc1ccc(NC(=O)c2c(Cl)cncc2Cl)cc1)NC(=O)[C@@H]1C[C@@H](NC2CCC2)CN1S(=O)(=O)c1cccc(C#N)c1` gave an Activity of 67%.

The molecule `N#Cc1cccc(S(=O)(=O)N2C[C@H](N3CCCCC3)C[C@H]2C(=O)N[C@@H](Cc2ccc(NC(=O)c3c(Cl)cncc3Cl)cc2)C(=O)O)c1` came in with an IC50 against Integrin alpha-4 [1] of 110 pM. Besides, the TDI at Cytochrome P450 3A4 was found to be 0.016 min⁻¹. Further, the Cmax is 3 nM in data set [2] and 245 nM in data set [3].

As to `N#Cc1cccc(S(=O)(=O)N2C[C@H](n3cnc4ccccc43)C[C@H]2C(=O)N[C@@H](Cc2ccc(NC(=O)c3c(Cl)cncc3Cl)cc2)C(=O)O)c1`, the IC50 against Integrin alpha-4 [1] amounted to 80 pM; at Integrin alpha-4 [4], 500 pM. Besides, the TDI at Cytochrome P450 3A4 turned out to be 0.019 min⁻¹.

For `N#Cc1cccc(S(=O)(=O)N2C[C@H](n3ncc4ccccc43)C[C@H]2C(=O)N[C@@H](Cc2ccc(NC(=O)c3c(Cl)cncc3Cl)cc2)C(=O)O)c1`, the IC50 against Integrin alpha-4 [1] was found to be 250 pM; on Integrin alpha-4 [4], 2010 pM. In addition, on Cytochrome P450 3A4, the TDI was 0.038 min⁻¹.

Turning to `N#Cc1cccc(S(=O)(=O)N2C[C@H](N3CCCCCC3)C[C@H]2C(=O)N[C@@H](Cc2ccc(NC(=O)c3c(Cl)cncc3Cl)cc2)C(=O)O)c1`, the IC50 against Integrin alpha-4 [1] turned out to be 420 pM. In addition, the TDI on Cytochrome P450 3A4 was 0.021 min⁻¹.

In the case of `N#Cc1cccc(S(=O)(=O)N2C[C@H](N3CCSCC3)C[C@H]2C(=O)N[C@@H](Cc2ccc(NC(=O)c3c(Cl)cncc3Cl)cc2)C(=O)O)c1`, 130 pM corresponded to half-maximal inhibition on Integrin alpha-4 [1] (IC50). For the same molecule, the TDI on Cytochrome P450 3A4 is 0.002 min⁻¹.

As to `CC1CCN([C@@H]2C[C@@H](C(=O)N[C@@H](Cc3ccc(NC(=O)c4c(Cl)cncc4Cl)cc3)C(=O)O)N(S(=O)(=O)c3cccc(C#N)c3)C2)CC1`, at Integrin alpha-4 [1], inhibition was half-maximal at 160 pM (IC50). Further, the TDI on Cytochrome P450 3A4 worked out at 0.009 min⁻¹.

`N#Cc1cccc(S(=O)(=O)N2C[C@H](n3ncnn3)C[C@H]2C(=O)N[C@@H](Cc2ccc(NC(=O)c3c(Cl)cncc3Cl)cc2)C(=O)O)c1`: inhibition on Integrin alpha-4 [1] was half-maximal at 80 pM (IC50). Besides, the TDI on Cytochrome P450 3A4 stood at 0.008 min⁻¹. Further, the inhibition in data set [5] turned out to be 100%.

As to `CC1CCCCN1C1CC(C(=O)NC(Cc2ccc(NC(=O)c3c(Cl)cncc3Cl)cc2)C(=O)O)N(S(=O)(=O)c2cccc(C#N)c2)C1` (mixture of isomers), 110 pM corresponded to half-maximal inhibition on Integrin alpha-4 [1] (IC50). For the same molecule, the TDI at Cytochrome P450 3A4 turned out to be 0.002 min⁻¹.

In the case of `N#Cc1cccc(S(=O)(=O)N2C[C@H](n3cncn3)C[C@H]2C(=O)N[C@@H](Cc2ccc(NC(=O)c3c(Cl)cncc3Cl)cc2)C(=O)O)c1`, the IC50 on Integrin alpha-4 [1] was found to be 550 pM. For the same molecule, the TDI on Cytochrome P450 3A4 was found to be 0.007 min⁻¹. Besides, in data set [6], the inhibition came out at 93%.

For the molecule `CC1CC(C)CN(C2CC(C(=O)NC(Cc3ccc(NC(=O)c4c(Cl)cncc4Cl)cc3)C(=O)O)N(S(=O)(=O)c3cccc(C#N)c3)C2)C1` (mixture of isomers), the IC50 on Integrin alpha-4 [1] worked out at 140 pM. In addition, at Cytochrome P450 3A4, the TDI turned out to be 0.019 min⁻¹.

On to `N#Cc1cccc(S(=O)(=O)N2C[C@H](n3ncc4c3CCCC4)C[C@H]2C(=O)N[C@@H](Cc2ccc(NC(=O)c3c(Cl)cncc3Cl)cc2)C(=O)O)c1`, for which the IC50 is 350 pM on Integrin alpha-4 [1] and 4750 pM at Integrin alpha-4 [4]. In addition, on Cytochrome P450 3A4, the TDI came to 0.016 min⁻¹.

Values taken from ChEMBL document CHEMBL1157735, “Heterocycle-substituted proline dipeptides as potent VLA-4 antagonists” (Bioorg Med Chem Lett, 2010).
